Assay results taken from ChEMBL document CHEMBL4014307, “Diindolylmethane Derivatives: Potent Agonists of the Immunostimulatory Orphan G Protein-Coupled Receptor GPR84” (J Med Chem, 2017).
Active and inactive are the calls of the source.

What was measured:
[1] = molecular target: T1, G-protein coupled receptor 84 (Homo sapiens, UniProt Q9NQS5); experiment: Agonist activity at Gi coupled human GPR84 expressed in CHO cells assessed as inhibition of forskolin-induced cAMP accumulation after 15 mins in presence of [3H]-cAMP by radiometric assay; type: functional, cell-based
T1 sequence (Q9NQS5 whole entry): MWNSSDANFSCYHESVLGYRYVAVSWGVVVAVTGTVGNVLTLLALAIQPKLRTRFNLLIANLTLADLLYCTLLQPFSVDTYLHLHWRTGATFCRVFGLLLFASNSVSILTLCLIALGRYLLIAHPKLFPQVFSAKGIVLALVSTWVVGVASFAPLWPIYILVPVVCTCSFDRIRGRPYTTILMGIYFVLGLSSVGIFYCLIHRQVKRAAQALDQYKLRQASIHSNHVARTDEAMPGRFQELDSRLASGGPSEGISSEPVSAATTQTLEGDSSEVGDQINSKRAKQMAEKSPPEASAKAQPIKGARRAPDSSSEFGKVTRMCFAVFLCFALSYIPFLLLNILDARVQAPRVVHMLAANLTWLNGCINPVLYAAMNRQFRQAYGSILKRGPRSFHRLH
Summary of the method: (§1)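 Forskolin (10 µM) added with or without test compound for 15 min. Cells lysed in hot (90 °C) EDTA/Triton X-100 solution. cAMP measured radiometrically with bovine adrenal binding protein and [³H]cAMP, expressed as % of forskolin-alone response.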

[2] = molecular target: T1, G-protein coupled receptor 84; experiment: Agonist activity at Gi coupled human GPR84 expressed in CHO cells assessed as inhibition of forskolin-induced cAMP accumulation at 10 uM after 15 mins in presence of [3H]-cAMP by radiometric assay relative to decanoic acid; type: functional, cell-based; summary of the method: as §1
[3] = molecular target: T2, Free fatty acid receptor 4 (Homo sapiens) (UniProt Q5NUL3); experiment: Agonist activity at human FFAR4 expressed in CHO cells assessed as beta-arrestin recruitment at 10 uM after 90 mins by beta-galactosidase complementation assay; type: cell-based
T2 sequence (whole entry): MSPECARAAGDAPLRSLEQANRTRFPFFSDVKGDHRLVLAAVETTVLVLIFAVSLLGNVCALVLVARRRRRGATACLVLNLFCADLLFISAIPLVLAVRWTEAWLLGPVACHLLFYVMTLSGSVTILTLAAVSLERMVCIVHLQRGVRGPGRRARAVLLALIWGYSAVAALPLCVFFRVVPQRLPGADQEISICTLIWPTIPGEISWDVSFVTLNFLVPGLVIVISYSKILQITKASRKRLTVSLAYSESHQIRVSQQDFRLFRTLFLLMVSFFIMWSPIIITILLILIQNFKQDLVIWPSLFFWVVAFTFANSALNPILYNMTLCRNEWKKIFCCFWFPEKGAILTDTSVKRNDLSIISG
Summary of the method: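 Human FFAR4 in CHO β-galactosidase complementation cells, 30,000 per well, serum-free F12 ~4 h before assay; final DMSO 1 %, compounds 10 µM. Agonist mode: 90 min with agonist, then detection 60 min rt dark; luminescence. 3–4 experiments in duplicate.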

[4] = molecular target: T1, G-protein coupled receptor 84; experiment: Antagonist activity at Gi coupled human GPR84 expressed in CHO cells assessed as inhibition of decanoic acid-induced receptor activation at 10 uM; type: cell-based
[5] = molecular target: Free fatty acid receptor 1 (Homo sapiens, UniProt O14842); experiment: Agonist activity at Gq protein coupled human FFAR1 expressed in human 1321N1 cells assessed as induction of intracellular calcium level at 10 uM measured at 1.2 secs time interval by Fluo-4-AM dye based fluorescence assay; type: functional, cell-based
Free fatty acid receptor 1, sequence (O14842 whole entry): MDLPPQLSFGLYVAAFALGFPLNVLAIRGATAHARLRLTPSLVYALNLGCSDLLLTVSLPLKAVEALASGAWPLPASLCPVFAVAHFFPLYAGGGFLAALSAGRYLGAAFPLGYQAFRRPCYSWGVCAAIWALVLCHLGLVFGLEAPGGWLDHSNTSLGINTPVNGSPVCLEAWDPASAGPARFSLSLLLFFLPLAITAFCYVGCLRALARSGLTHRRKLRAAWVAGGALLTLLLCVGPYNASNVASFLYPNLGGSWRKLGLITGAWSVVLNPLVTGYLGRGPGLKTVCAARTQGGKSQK
Summary of the method: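 1321N1 astrocytoma cells retrovirally expressing human FFAR1, 50,000 per well, loaded 60 min at rt in dark with 3 µM Fluo-4-AM and 0.06 % Pluronic F-127 in HBSS. Compounds at 10 µM final; antagonist mode uses 30 min preincubation before TUG-424 (final 1 µM). Fluorescence at 520 nm (excitation 485 nm), 90 reads at 1.2 s intervals. Normalized to TUG-424 at 10 µM (agonist) or 1 µM (antagonist).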

[6] = molecular target: T2, Free fatty acid receptor 4 (Homo sapiens); experiment: Antagonist activity at human FFAR4 expressed in CHO cells assessed as inhibition of TUG-89-induced beta-arrestin recruitment at 10 uM preincubated for 30 mins followed by TUG-89 addition measured after 90 mins by beta-galactosidase complementation assay; type: cell-based
[7] = molecular target: T1, G-protein coupled receptor 84; experiment: Agonist activity at human GPR84 expressed in CHO cells assessed as beta-arrestin recruitment at 10 uM after 90 mins by beta-galactosidase complementation assay relative to embelin; type: cell-based
Summary of the method: (§2)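 CHO cells co-expressing human GPR84–β-galactosidase fragment and β-arrestin–complementary fragment, 20,000 per well. Compounds in DMSO (final ≤1 %) added for 90 min, then detection reagent for 60 min at rt; luminescence read. Three to five independent experiments in duplicate.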

[8] = molecular target: T1, G-protein coupled receptor 84; experiment: Agonist activity at human GPR84 expressed in CHO cells assessed as beta-arrestin recruitment after 90 mins by beta-galactosidase complementation assay; type: cell-based; summary of the method: as §2

SMILES	EC50 [1]	Emax [2]	Activity [3]	inhibition [4]	Activity [5]	inhibition [6]	Emax [7]	EC50 [8]
O=C1Nc2ccccc2C1=Cc1c[nH]c2ccc(F)cc12	> 10 µM	-1%	inactive	inactive	inactive	inactive		
N#Cc1ccc2[nH]cc(Cc3c[nH]c4ccc(C#N)cc34)c2c1	≥ 10 µM	49%	inactive	inactive	inactive	inactive		
COc1cccc2c(Cc3c[nH]c4c(OC)cccc34)c[nH]c12	> 10 µM	18%	inactive	inactive	inactive	inactive		
Fc1ccc2[nH]cc(Cc3c[nH]c4ccc(F)c(F)c34)c2c1F	0.377 µM	123%	inactive		inactive	inactive	-2%	> 10 µM
Fc1ccc2[nH]cc(Cc3c[nH]c4ccccc34)c2c1		115%	inactive		inactive	inactive	72%	
O=C(O)c1ccc2[nH]cc(Cc3c[nH]c4ccccc34)c2c1	> 10 µM	5%	inactive	inactive	inactive	inactive		
COC(=O)c1ccc2[nH]cc(Cc3c[nH]c4ccc(C(=O)OC)cc34)c2c1	> 10 µM	11%	inactive	inactive	inactive	inactive		
Cc1cccc2[nH]cc(Cc3c[nH]c4cccc(C)c34)c12	0.987 µM	112%	inactive		inactive	inactive	24%	> 10 µM
O=[N+]([O-])c1ccc2[nH]cc(Cc3c[nH]c4ccc([N+](=O)[O-])cc34)c2c1	> 10 µM	31%	inactive	inactive	inactive	inactive		
Clc1ccc2[nH]cc(Cc3c[nH]c4ccc(Cl)cc34)c2c1	4.96 µM	86%	inactive		inactive	inactive		
O=C(c1c[nH]c2ccccc12)c1c[nH]c2ccccc12	0.553 µM	104%	inactive		inactive	inactive	161%	19 µM
Cc1ccc2[nH]cc(Cc3c[nH]c4ccc(C)cc34)c2c1	≥ 10 µM	45%	inactive		inactive	inactive	49%	≥ 10 µM
Fc1ccc(C(c2c[nH]c3ccccc23)c2c[nH]c3ccccc23)cc1	> 10 µM	8%	inactive	inactive	inactive	inactive		
c1ccc(COc2ccc3[nH]cc(Cc4c[nH]c5ccc(OCc6ccccc6)cc45)c3c2)cc1	> 10 µM	36%	inactive	inactive	inactive	inactive		
COc1ccc2[nH]cc(CC3C(=O)Nc4ccccc43)c2c1 (centres undefined)	> 10 µM	-21%	inactive	inactive	inactive	inactive		
COc1ccc2c(Cc3c[nH]c4cc(OC)ccc34)c[nH]c2c1	> 10 µM	31%	inactive	inactive	inactive	inactive		
Cc1ccccc1C#Cc1ccc(CCC(=O)O)cc1					inactive			

SMILES	EC50 [1]	Emax [2]	Activity [3]	inhibition [4]	Activity [5]	inhibition [6]	Emax [7]	EC50 [8]
COc1ccc2[nH]cc(CC3C(=O)Nc4ccc(F)cc43)c2c1 (centres undefined)	> 10 µM	-10%	inactive	inactive	inactive	inactive		
O=C1Nc2ccc(F)cc2C1Cc1c[nH]c2ccc(F)cc12 (centres undefined)	> 10 µM	16%	inactive	inactive	inactive	inactive		
COc1ccc(C(c2c[nH]c3ccccc23)c2c[nH]c3ccccc23)cc1	> 10 µM	-3%	inactive	inactive	inactive	inactive		
O=C1Nc2ccc(F)cc2/C1=C/c1c[nH]c2ccc(F)cc12	> 10 µM	5%	inactive	inactive	inactive	inactive		
Cc1ccc2c(Cc3c[nH]c4cc(C)ccc34)c[nH]c2c1	> 10 µM	-22%	inactive	inactive	inactive	inactive		
Clc1ccc(C(c2c[nH]c3ccccc23)c2c[nH]c3ccccc23)cc1	> 10 µM	-4%	inactive	inactive	inactive	inactive		
Clc1cc(Cl)c2c(Cc3c[nH]c4cc(Cl)cc(Cl)c34)c[nH]c2c1	≥ 10 µM	51%	inactive	inactive	inactive	inactive		
Fc1cc2c(Cc3c[nH]c4cc(Cl)c(F)cc34)c[nH]c2cc1Cl	10.8 µM	83%	inactive			inactive	181%	3.98 µM
O=[N+]([O-])c1ccc(C(c2c[nH]c3ccccc23)c2c[nH]c3ccccc23)cc1	> 10 µM	6%	inactive	inactive	inactive	inactive		
Brc1ccc2[nH]cc(Cc3c[nH]c4ccc(Br)cc34)c2c1	3.44 µM	106%	inactive		inactive	inactive		
COc1ccc2[nH]cc(/C=C3\C(=O)Nc4ccccc43)c2c1	> 10 µM	-10%	inactive	inactive	inactive	inactive		
COC(=O)c1ccc2[nH]cc(Cc3c[nH]c4ccccc34)c2c1	10 µM	57%	inactive		inactive	inactive		
Fc1cc2cc[nH]c2cc1F	> 10 µM							2.97 µM
O=Cc1ccc2[nH]cc(Cc3c[nH]c4ccc(C=O)cc34)c2c1	> 10 µM	-4%	inactive	inactive	inactive	inactive		
COc1cccc2[nH]cc(Cc3c[nH]c4cccc(OC)c34)c12	≥ 10 µM	47%	inactive	inactive	inactive	inactive		
O=C1Nc2ccccc2C1Cc1ccc2[nH]ccc2c1 (centres undefined)	> 10 µM	7%	inactive	inactive	inactive	inactive		
